# From ChEMBL document CHEMBL1127319, “CNAD: a potent and specific inhibitor of alcohol dehydrogenase” (J Med Chem, 1994)
# Experiments:
# [1] = target: Glutamate dehydrogenase 1, mitochondrial (Bos taurus, UniProt P00366); experiment: Inhibition constant against mammalian glutamate dehydrogenase (GDH)
# Method in brief: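 Bovine liver GDH in 0.1 M sodium phosphate, pH 7.0, with 10 μM EDTA. NAD is the variable substrate. Rates are followed as the increase in A340 from NADH formation (ε 6.22 mM-1 cm-1). Ki is taken from Lineweaver-Burk plots by linear regression. At least duplicate runs.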
# [2] = Apparent inhibition constant against mammalian malate dehydrogenase (MDH)
# Method in brief: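 LDH and MDH: 0.05 M Tris-HCl, pH 9.0. NAD is the variable substrate. Rates come from the rise in A340 as NADH forms (ε 6.22 mM-1 cm-1). Ki is estimated from Lineweaver-Burk plots by linear regression of slope and intercept. Assays run at least in duplicate.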
# Chain of Glutamate dehydrogenase 1, mitochondrial (P00366 whole entry): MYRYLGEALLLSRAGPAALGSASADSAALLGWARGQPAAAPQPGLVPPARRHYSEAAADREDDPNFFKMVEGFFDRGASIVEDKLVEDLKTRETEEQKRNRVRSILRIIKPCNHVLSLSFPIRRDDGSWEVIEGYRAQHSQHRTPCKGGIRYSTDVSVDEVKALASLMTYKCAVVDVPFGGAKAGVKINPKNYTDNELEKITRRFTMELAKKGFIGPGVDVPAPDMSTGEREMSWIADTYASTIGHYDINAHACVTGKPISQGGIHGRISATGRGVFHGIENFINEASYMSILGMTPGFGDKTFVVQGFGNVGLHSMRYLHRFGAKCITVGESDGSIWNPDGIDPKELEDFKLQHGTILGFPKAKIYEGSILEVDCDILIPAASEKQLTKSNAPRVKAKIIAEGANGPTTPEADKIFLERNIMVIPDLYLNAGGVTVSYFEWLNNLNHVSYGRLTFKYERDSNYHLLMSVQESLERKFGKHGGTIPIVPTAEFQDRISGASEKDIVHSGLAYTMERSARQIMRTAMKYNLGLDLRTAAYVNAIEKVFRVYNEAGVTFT
Ki [1] [µM],Ki [2] [µM],Structure (SMILES)
3.4,,NC(=O)C1=CN(C2OC(COP(=O)(O)OP(=O)(O)OC[C@H]3O[C@@H](n4cnc5c(N)ncnc54)[C@H](O)[C@@H]3O)[C@H](O)[C@@H]2O)C=CC1 (stereo partly drawn)
,410,NC(=O)c1cncc([C@@H]2O[C@H](COP(=O)(O)OP(=O)(O)OC[C@H]3O[C@@H](n4cnc5c(N)ncnc54)[C@H](O)[C@@H]3O)[C@@H](O)[C@H]2O)c1
50,,NC(=O)c1cccc([C@@H]2O[C@H](COP(=O)(O)OP(=O)(O)OC[C@H]3O[C@@H](n4cnc5c(N)ncnc54)[C@H](O)[C@@H]3O)[C@@H](O)[C@H]2O)n1
